According to ChEMBL document CHEMBL3808334, “Synthesis and in vitro evaluation of novel triazine analogues as anticancer agents and their interaction studies with bovine serum albumin” (Eur J Med Chem, 2016):

Columns and labels:
Assay type in all cases: functional
[1] = system: MDA-MB-468; test: Growth inhibition of human MDA-MB-468 cells incubated for 48 hrs by sulforhodamine B assay; conditions: MDA-MB-468, 48 h
Method in brief: (§1)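 Cells were plated at 5,000–40,000 per well according to doubling time and preincubated 24 h at 37 °C in 5% CO2; time-zero plates were then TCA-fixed. Five concentrations (10-fold or ½-log dilutions, DMSO stock) were incubated 48 h. Cells were TCA-fixed, stained with 0.4% SRB and read at 515 nm. GI50 was taken where [(Ti−Tz)/(C−Tz)]×100 = 50.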

[2] = Growth inhibition of human SNB75 cells assessed as cell growth at 10^-8 M incubated for 48 hrs by sulforhodamine B assay; conditions: SNB-75, 48 h, read-out: Activity
[3] = system: MCF7; test: Growth inhibition of human MCF7 cells assessed as cell growth at 10^-5 M incubated for 48 hrs by sulforhodamine B assay; conditions: MCF7, 48 h, read-out: Activity
[4] = Growth inhibition of human HCT15 cells incubated for 48 hrs by sulforhodamine B assay; conditions: HCT-15, 48 h
Method in brief: (§2)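 Cells seeded at 5,000–40,000/well according to doubling time and preincubated 24 h at 37 °C, 5% CO2. Time-zero plates were TCA-fixed. DMSO concentrate was diluted in medium with 50 µg/ml gentamicin to give five concentrations (10-fold or ½ log steps), then exposed 48 h. Cells were TCA-fixed, stained with 0.4% SRB and read at 515 nm. Percent growth was taken against time-zero and control; GI50, TGI and LC50 derived.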

[5] = Growth inhibition of human COLO205 cells assessed as cell growth at 10^-8 M incubated for 48 hrs by sulforhodamine B assay; conditions: COLO 205, 48 h, read-out: Activity; method in brief: as §2
[6] = Growth inhibition of human HL-60(TB) cells assessed as cell growth at 10^-4 M incubated for 48 hrs by sulforhodamine B assay; conditions: HL-60, 48 h, read-out: Activity
Method in brief: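 Cells plated at 5,000–40,000/well according to doubling time and preincubated 24 h at 37 °C, 5% CO₂, with time-zero plates TCA-fixed. Drugs were kept as DMSO concentrates at 400× the top concentration and diluted in medium with 50 µg/ml gentamicin. Five 10-fold or ½-log dilutions were run for 48 h, followed by SRB staining and A515. Percent growth = (Ti−Tz)/(C−Tz)×100, or (Ti−Tz)/Tz×100 when Ti<Tz.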

[7] = system: T47D; test: Growth inhibition of human T47D cells assessed as cell growth at 10^-5 M incubated for 48 hrs by sulforhodamine B assay; conditions: read-out: Activity
[8] = Growth inhibition of human SW620 cells assessed as cell growth at 10^-7 M incubated for 48 hrs by sulforhodamine B assay; conditions: SW-620, 48 h, read-out: Activity
[9] = system: MDA-MB-435; test: Growth inhibition of human MDA-MB-435 cells assessed as cell growth at 10^-5 M incubated for 48 hrs by sulforhodamine B assay; conditions: MDA-MB-435, 48 h, read-out: Activity
[10] = Growth inhibition of human DU145 cells assessed as cell growth at 10 uM incubated for 48 hrs by sulforhodamine B assay; conditions: DU-145, 48 h, read-out: Activity
Method in brief: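 Primary screen at one dose (10 µM) across 60 human cancer cell lines. Readout was growth percent relative to untreated control and time-zero.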

[11] = Growth inhibition of human HCT116 cells incubated for 48 hrs by sulforhodamine B assay; conditions: HCT-116, 48 h; method in brief: as §2
[12] = system: M14; test: Growth inhibition of human M14 cells assessed as cell growth at 10 uM incubated for 48 hrs by sulforhodamine B assay; conditions: M14, 48 h, read-out: Activity
[13] = system: MDA-MB-435; test: Growth inhibition of human MDA-MB-435 cells incubated for 48 hrs by sulforhodamine B assay; conditions: MDA-MB-435, 48 h; method in brief: as §1
[14] = system: NCI-H23; test: Growth inhibition of human NCI-H23 cells assessed as cell growth at 10^-6 M incubated for 48 hrs by sulforhodamine B assay; conditions: NCI-H23, 48 h, read-out: Activity
[15] = system: K562; test: Growth inhibition of human K562 cells assessed as cell growth at 10^-6 M incubated for 48 hrs by sulforhodamine B assay; conditions: K562, 48 h, read-out: Activity
[16] = Growth inhibition of human SKOV3 cells assessed as cell growth at 10^-4 M incubated for 48 hrs by sulforhodamine B assay; conditions: SK-OV-3, 48 h, read-out: Activity
[17] = Growth inhibition of human BT549 cells assessed as cell growth at 10^-8 M incubated for 48 hrs by sulforhodamine B assay; conditions: BT-549, 48 h, read-out: Activity
Method in brief: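 Five-dose assay: five concentrations from 10-fold or ½-log serial dilutions. Cells are plated at 5,000–40,000 per well according to doubling time, grown 24 h, then exposed 48 h at 37 °C, 5% CO₂. Fixed with cold 50% TCA (final addition) for 60 min at 4 °C and stained with 0.4% SRB in 1% acetic acid. Bound dye is solubilized in 10 mM Tris base and read at 515 nm. GI₅₀ is where [(Ti−Tz)/(C−Tz)]×100 = 50, with a time-zero plate as Tz.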

[18] = Growth inhibition of human SNB75 cells assessed as cell growth at 10^-7 M incubated for 48 hrs by sulforhodamine B assay; conditions: SNB-75, 48 h, read-out: Activity
[19] = Growth inhibition of human IGROV1 cells assessed as cell growth at 10 uM incubated for 48 hrs by sulforhodamine B assay; conditions: IGROV-1, 48 h, read-out: Activity
[20] = Growth inhibition of human SNB19 cells assessed as cell growth at 10 uM incubated for 48 hrs by sulforhodamine B assay; conditions: SNB-19, 48 h, read-out: Activity
[21] = Growth inhibition of human UO31 cells assessed as cell growth at 10 uM incubated for 48 hrs by sulforhodamine B assay; conditions: UO-31, 48 h, read-out: Activity
[22] = Growth inhibition of human DU145 cells incubated for 48 hrs by sulforhodamine B assay; conditions: DU-145, 48 h; for CC50: read-out: pLC50 (the source's name) (converted); method in brief: as §2
[23] = system: SK-MEL-5; test: Growth inhibition of human SK-MEL-5 cells assessed as cell growth at 10^-8 M incubated for 48 hrs by sulforhodamine B assay; conditions: SK-MEL-5, 48 h, read-out: Activity
[24] = read-out: LC50 (the source's name)
[25] = read-out: pLC50 (the source's name) (converted)

Fc1ccc(-c2nc(Nc3ccc(-c4nc5ccccc5[nH]4)cc3)nc(N3CCOCC3)n2)cc1
GI50 ([1]; read-out: GI50): 2.92 µM | CC50 [1, 24]: > 100 µM | TGI ([1]; read-out: TGI): 7.65 µM | GI50 ([1]; read-out: pGI50 (converted)): 2.95 µM | CC50 [1, 25]: > 100 µM | TGI ([1]; read-out: pTGI (converted)): 7.59 µM | growth at 0.01 µM [2]: 86% | growth at 10 µM [3]: 1% | GI50 ([4]; read-out: GI50): 1.67 µM | CC50 [4, 24]: > 100 µM | TGI ([4]; read-out: TGI): 4.78 µM | GI50 ([4]; read-out: pGI50 (converted)): 1.66 µM | CC50 [4, 25]: > 100 µM | TGI ([4]; read-out: pTGI (converted)): 4.79 µM | growth at 0.01 µM [5]: 100% | growth at 100 µM [6]: -20% | growth at 10 µM [7]: -50% | growth at 0.1 µM [8]: 100% | growth at 10 µM [9]: -62% | growth at 10 µM [10]: 38.5% | GI50 ([11]; read-out: GI50): 1.9 µM | CC50 [11, 24]: 6.56 µM | TGI ([11]; read-out: TGI): 3.53 µM | GI50 ([11]; read-out: pGI50 (converted)): 1.91 µM | CC50 [11, 25]: 6.61 µM | TGI ([11]; read-out: pTGI (converted)): 3.55 µM | growth at 10 µM [12]: -7.64% | GI50 ([13]; read-out: GI50): 1.94 µM | TGI ([13]; read-out: TGI): 4.04 µM | GI50 ([13]; read-out: pGI50 (converted)): 1.95 µM | TGI ([13]; read-out: pTGI (converted)): 4.07 µM | growth at 1 µM [14]: 85% | growth at 1 µM [15]: 101% | growth at 100 µM [16]: -49% | growth at 0.01 µM [17]: 94% | growth at 0.1 µM [18]: 89% | growth at 10 µM [19]: 33.7% | growth at 10 µM [20]: 17.5% | growth at 10 µM [21]: -43.5% | LC50 (50% net cell kill) [22]: > 100 µM | GI50 ([22]; read-out: GI50): 4.53 µM | TGI ([22]; read-out: TGI): > 100 µM | GI50 ([22]; read-out: pGI50 (converted)): 4.57 µM | CC50 [22]: > 100 µM | TGI ([22]; read-out: pTGI (converted)): > 100 µM | growth at 0.01 µM [23]: 98%

c1ccc2[nH]c(-c3ccc(Nc4nc(N5CCCCC5)nc(N5CCOCC5)n4)cc3)nc2c1
GI50 ([1]; read-out: GI50): 2.68 µM | CC50 [1, 24]: > 100 µM | TGI ([1]; read-out: TGI): 6.51 µM | GI50 ([1]; read-out: pGI50 (converted)): 2.69 µM | CC50 [1, 25]: > 100 µM | TGI ([1]; read-out: pTGI (converted)): 6.46 µM | growth at 0.01 µM [2]: 75% | growth at 10 µM [3]: -10% | GI50 ([4]; read-out: GI50): 1.88 µM | CC50 [4, 24]: > 100 µM | TGI ([4]; read-out: TGI): 4.38 µM | GI50 ([4]; read-out: pGI50 (converted)): 1.86 µM | CC50 [4, 25]: > 100 µM | TGI ([4]; read-out: pTGI (converted)): 4.37 µM | growth at 0.01 µM [5]: 99% | growth at 100 µM [6]: -22% | growth at 10 µM [7]: -46% | growth at 0.1 µM [8]: 92% | growth at 10 µM [9]: -48% | growth at 10 µM [10]: 39% | GI50 ([11]; read-out: GI50): 1.91 µM | CC50 [11, 24]: 7.88 µM | TGI ([11]; read-out: TGI): 3.87 µM | GI50 ([11]; read-out: pGI50 (converted)): 1.91 µM | CC50 [11, 25]: 7.94 µM | TGI ([11]; read-out: pTGI (converted)): 3.89 µM | growth at 10 µM [12]: -24.5% | GI50 ([13]; read-out: GI50): 2.06 µM | CC50 [13, 24]: > 100 µM | TGI ([13]; read-out: TGI): 4.59 µM | GI50 ([13]; read-out: pGI50 (converted)): 2.04 µM | CC50 [13, 25]: > 100 µM | TGI ([13]; read-out: pTGI (converted)): 4.57 µM | growth at 1 µM [14]: 91% | growth at 1 µM [15]: 109% | growth at 100 µM [16]: -67% | growth at 0.01 µM [17]: 94% | growth at 0.1 µM [18]: 74% | growth at 10 µM [19]: 51.3% | growth at 10 µM [20]: 10.4% | growth at 10 µM [21]: -37.8% | LC50 (50% net cell kill) [22]: > 100 µM | GI50 ([22]; read-out: GI50): 4.28 µM | TGI ([22]; read-out: TGI): > 100 µM | GI50 ([22]; read-out: pGI50 (converted)): 4.27 µM | CC50 [22]: > 100 µM | TGI ([22]; read-out: pTGI (converted)): > 100 µM | growth at 0.01 µM [23]: 97%
